LMPTP inh: LMPTP (human) inhibition. inhibition, % at 20 µM. recombinant LMPTP-A, OMFP fluorogenic substrate, fluorescence intensity. actives 0.22% (n = 360,000). P24666;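 active = compounds that cut the enzyme signal by at least half of the control window in the single-dose screen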
Target sequence (P24666 whole entry, looked up): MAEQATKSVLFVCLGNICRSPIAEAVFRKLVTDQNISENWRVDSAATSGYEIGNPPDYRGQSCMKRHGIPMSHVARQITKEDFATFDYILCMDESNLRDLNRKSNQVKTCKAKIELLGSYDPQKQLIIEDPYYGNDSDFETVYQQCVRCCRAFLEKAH
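Test system: LMPTP-A phosphatase enzyme. Amount: LMPTP-A at 0.625 nM final in the reaction. Reagent: OMFP substrate, 400 µM final. Times: 50 min at room temperature. Signal: endpoint fluorescence intensity from OMFP dephosphorylation. Read-out basis: % inhibition. Benchmarks: no-enzyme and uninhibited controls.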
rCAG RNA binder: molecules binding r(CAG) RNA repeats. actives 1.3% (n = 370,000). inhibition, % at 3 µM. r(CAG) RNA repeat, TO-PRO-1 dye displacement fluorescence;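 active = inhibition above the plate cutoff, the mean of all test compounds on that plate plus 3 SD, cut at about 35% in these data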;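 note: higher means more dye released from RNA so lower well fluorescence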
NadD inh: blocks S. aureus nicotinate mononucleotide adenylyltransferase. purified NadD enzyme, colorimetric absorbance read-out. inhibition, % at 20 µM. actives 0.78% (n = 360,000); in the data active = inhibition above about 26%
STEP block: inhibitors of human striatal-enriched phosphatase STEP; P54829; recombinant STEP, OMFP fluorogenic substrate, fluorescence; inhibition, % at 20 µM; actives 0.25% (n = 360,000); AID 588621;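 active = inhibition at 20 µM, scaled per plate between control wells, above about 37%, limit read from the data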
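Measure: Control-normalized % inhibition with plate pattern correction | Test system: STEP phosphatase, cell-free reaction | Medium: pH 6.0 Bis-Tris with DTT and Tween 20 | Technique: Fluorescence, 480/540 nm | Times: Reaction 20 min, ambient temperature | Doses: Single compound dose of 20 µM, 1% DMSO final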
Scp-1 inhibitor: Scp-1 (human) phosphatase inhibition | AID 493091 | Q9GZU7 | inhibition, % at 20 µM | actives 0.88% (n = 340,000) | Recombinant Scp1, phosphopeptide, malachite green phosphate absorbance;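 active = inhibition above about 50% at 20 µM, limit read from the data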
Target sequence (Q9GZU7 76-261 limits assumed): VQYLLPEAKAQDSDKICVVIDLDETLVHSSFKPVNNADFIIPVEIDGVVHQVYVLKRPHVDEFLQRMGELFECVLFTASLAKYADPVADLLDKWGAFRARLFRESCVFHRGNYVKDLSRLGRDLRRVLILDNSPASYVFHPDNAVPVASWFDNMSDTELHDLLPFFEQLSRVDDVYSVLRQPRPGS
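Test system – truncated SCP-1 phosphatase (76-261aa) · Reagent – Phosphorylated 17-residue peptide substrate · Incubation – 45 min room-temperature reaction, 5 min colour, 30 min stabiliser · Detection – colorimetric phosphate reagent with accelerator and stabiliser, absorbance at 630 nm · Measure – % inhibition at 20 µM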
rCAG bind conf: r(CAG) RNA repeat binding, confirmation. shares compounds with rCAG RNA binder. TO-PRO-1 dye displacement fluorescence. inhibition, % at 3 µM. actives 70% (n = 4,300). AID 652065;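 active = inhibition above a per-plate cutoff, the mean inhibition of sample wells plus 3 SD, cut at about 35% in these data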;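 note: loss of TO-PRO-1 fluorescence as compound displaces dye from 1x1 AA loop RNA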
dCAG dye counter: counter-screen for rCAG RNA binders: DNA CAG dye complex inhibitors; shares compounds with rCAG RNA binder; d(CAG) DNA oligo TO-PRO-1 dye displacement, fluorescence; inhibition, % at 3 µM; actives 94% (n = 4,300);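 active = inhibition above its plate's cutoff, the mean test-well inhibition plus 3 SD, cut at about 4.8% in these data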;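 note: hits displace the dye from DNA and so lower well fluorescence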
Hits are given with their value. This is a sample that favours compounds with a hit; in the whole collection about 2.6% have one here.

NS(=O)(=O)c1ccc(Nc2nc(-c3cccc([N+](=O)[O-])c3)cs2)cc1 was read as LMPTP inh inactive, rCAG RNA binder 35.7, NadD inh inactive, STEP block inactive, Scp-1 inhibitor inactive, rCAG bind conf inactive and dCAG dye counter 17.0.
`Oc1ccc(/C=N/N(c2ccccc2)c2ccccc2)c(O)c1O` gave LMPTP inh inactive, rCAG RNA binder 43, NadD inh 37, STEP block inactive, rCAG bind conf 52 and dCAG dye counter 28.
`O=S(=O)(Nc1nc2ccccc2nc1NCCO)c1cccc(Cl)c1` gave LMPTP inh inactive, rCAG RNA binder inactive, NadD inh inactive, STEP block inactive and Scp-1 inhibitor inactive.
Screening CCN(CC)S(=O)(=O)c1ccc(C(=O)Nc2cc(S(=O)(=O)N3CCOCC3)ccc2O)cc1 returned LMPTP inh inactive, rCAG RNA binder 35.5, NadD inh inactive, STEP block inactive, Scp-1 inhibitor inactive, rCAG bind conf inactive and dCAG dye counter 6.9.
For Cc1cccc(C(=O)Nc2nc3ncccn3c2-c2ccc(C(F)(F)F)cc2)c1 the results were rCAG RNA binder inactive.
`C=CCN1C(C(=O)OC)CN(Cc2cn(Cc3ccc(OC)cc3)nn2)CCS1(=O)=O` (centres undefined) gave rCAG RNA binder inactive.
C=CCN=C1NC(c2cccc(F)c2)C(C(=O)OC)=C(C)N1Cc1cccc(C(F)(F)F)c1 (centres undefined) was read as rCAG RNA binder inactive.
Screening COc1cccc(O[C@H]2C=C[C@@H](c3ccccc3)O[C@@H]2CO)c1 returned rCAG RNA binder inactive.
Screening Cc1ccc(C2=NC(=O)/C(=C/c3cc(O)c(O)c(Br)c3)S2)cc1 returned LMPTP inh inactive, rCAG RNA binder 84, NadD inh inactive, STEP block inactive, Scp-1 inhibitor inactive, rCAG bind conf 86 and dCAG dye counter 52.
O=C(Nc1ccccc1C(=O)O)c1cccc(S(=O)(=O)Nc2ccc(Br)cc2)c1 was read as LMPTP inh inactive, rCAG RNA binder 80.5, NadD inh inactive, STEP block inactive, Scp-1 inhibitor inactive, rCAG bind conf 57.7 and dCAG dye counter 20.5.
`C#CCNC(=O)C[C@H]1C[C@@]2(C(=O)OC)C(=C[C@H](C(C)C)O[C@@H]2C2CC2)N(Cc2ccc3c(c2)OCO3)C1=O` gave rCAG RNA binder inactive.
For Cn1c(N)c(C(=O)N/N=C/c2ccccc2)sc1=S the results were LMPTP inh inactive, rCAG RNA binder 43, NadD inh inactive, STEP block inactive, Scp-1 inhibitor inactive, rCAG bind conf inactive and dCAG dye counter 7.8.
`CC(=O)Nc1scc(C)c1-c1nc2ccccc2s1` gave LMPTP inh inactive, rCAG RNA binder inactive, NadD inh inactive, STEP block inactive and Scp-1 inhibitor inactive.
For COc1ccc(S(=O)(=O)N2CCCCC2)cc1NS(=O)(=O)c1cc(Cl)ccc1Cl the results were LMPTP inh inactive, rCAG RNA binder 36.2, NadD inh inactive, STEP block inactive, Scp-1 inhibitor inactive, rCAG bind conf 38.7 and dCAG dye counter 10.0.
For CCn1cc([N+](=O)[O-])c(C(=O)N2N=C(c3ccc4ccccc4c3)CC2c2ccccc2O)n1 (centres undefined) the results were LMPTP inh inactive, rCAG RNA binder inactive, NadD inh inactive, STEP block inactive and Scp-1 inhibitor inactive.
For Cc1ccc(/C=C2/C(=O)c3ccc(C(=O)O)cc3C2=O)o1 the results were LMPTP inh inactive, rCAG RNA binder inactive, NadD inh inactive, STEP block inactive and Scp-1 inhibitor inactive.
Screening O=C(CN1C(=O)S/C(=C\C=C\c2ccccc2)C1=O)Nc1ccc(C(=O)O)cc1 returned LMPTP inh inactive, rCAG RNA binder 54, NadD inh inactive, STEP block inactive, Scp-1 inhibitor inactive, rCAG bind conf 46 and dCAG dye counter 18.
CC(C)c1cc(CNC(=O)C2CCC(=O)N(Cc3ccccc3F)C2)on1 (centres undefined) was read as LMPTP inh inactive, rCAG RNA binder inactive, NadD inh inactive, STEP block inactive and Scp-1 inhibitor inactive.
